Measurements pooled from the literature.
Compare with care: the assays were run in different laboratories.
Target: Mitogen-activated protein kinase 10 (MAPK10, Homo sapiens, UniProt P53779)

CC1=C(C#N)C(c2ccc3c(c2)c(NC(=O)c2ccccc2C)nn3C)C(C#N)=C(C)N1
remaining binding (cell-free assay, competition with immobilised ligand; 1 µM): 100%

CCCS(=O)(=O)Nc1ccc(F)c(C(=O)c2c[nH]c3ncc(-c4ccc(Cl)cc4)cc23)c1F
inhibition (enzyme activity, inhibitor; 1 µM): < 10%

Cc1ccc(C(=O)Nc2ccc(CN3CCN(C)CC3)c(C(F)(F)F)c2)cc1C#Cc1cnc2cccnn12
remaining activity (enzyme activity, inhibitor; 23.5 nM): 85%

COc1cc(Cl)c(C(=O)N[C@@H](CN[C@H]2CC[C@@H](N)CC2)Cc2ccc(C#N)cc2)cc1-c1ccc(CN[C@H](C)c2ccc(C)cc2)o1
remaining activity (enzyme activity, inhibitor; 1 µM): 93%

FC(F)(F)Oc1cccc(-c2cnc3ccc(-c4ccncc4)nn23)c1
activity vs control (enzyme activity, inhibitor, radiometric; 5 µM): 81%

Oc1cccc(-c2nc(N3CCOCC3)c3oc4ncccc4c3n2)c1
remaining activity (enzyme activity, inhibitor; 10 µM): 101%

Cc1c(NC(=O)c2cc(C(N)=O)nc3cc(F)ccc23)c(C(F)(F)F)nn1Cc1ccc(C(C)(C)C)cc1
remaining binding (cell-free assay, competition with immobilised ligand; 1 µM): 100%

Cc1sc(C(=O)NC2COC2)cc1-n1cc(NC(=O)Nc2c(F)cccc2Cl)cn1
remaining activity (enzyme activity, inhibitor; 10 µM): 10.5%

Nc1ncnc2c1ncn2[C@@H]1O[C@H](COP(=O)(O)OP(=O)(O)OP(=O)(O)O)[C@@H](O)[C@H]1O
ΔTm (thermal stability, DSF; 200 µM): 2.73 °C

O=C1Nc2ccc(Cl)cc2C1=Cc1cc(Cl)c(O)c(Cl)c1
remaining signal (cell-free assay; 0.5 µM): 98.8%

CN(C)CC#Cc1ccc(OCCCc2sc(N3CCc4cccc(C(=O)Nc5nc6ccccc6s5)c4C3)nc2C(=O)O)c(F)c1
remaining binding (cell-free assay, competition with immobilised ligand; 1 µM): 71%

N#CCCc1ccc2c(c1)-c1[nH]c3ccc([N+](=O)[O-])cc3c1CC(=O)N2
remaining signal (cell-free assay; 0.5 µM): 93.3%

COc1cc2ncnc(Nc3ccc(Oc4ccccc4)cc3C)c2cc1OC
inhibition (enzyme activity, inhibitor; 1 µM): 5%

CC(=O)N1CCC(c2ccc(C(=O)NC3=NCCN3)cc2C(F)(F)F)CC1
remaining binding (cell-free assay, competition with immobilised ligand; 1 µM): 100%

Cc1cnc(NC2CCOCC2)nc1-n1cnc(C(=O)NC(CN)c2cc(F)cc(Cl)c2)c1 (stereo not drawn)
remaining activity (enzyme activity, inhibitor, radiometric; 1 µM): 55%

CNC(=O)c1cc(Oc2ccc(NC(=O)Nc3ccc(Cl)c(C(F)(F)F)c3)cc2)ccn1
inhibition (enzyme activity, inhibitor; 0.3 µM): 9%

CC(C)(C)c1nc2c(s1)c1nc(N)ncc1c1ccc(NS(=O)(=O)c3c(F)cccc3F)c(F)c12
remaining activity (enzyme activity, inhibitor, radiometric; 1 µM): 70%

CCOc1cc(-c2nncn2C)ccc1Nc1ncc2cc(C)nc(NCC(C)(C)C)c2n1
inhibition (enzyme activity, inhibitor, FRET; 1 µM): 80%

O=C(NC[C@@H]1[C@H]2CN(C(=O)OCc3cc(C(F)(F)F)cc(C(F)(F)F)c3)C[C@@H]12)c1ccc2[nH]nnc2c1
remaining binding (cell-free assay, competition with immobilised ligand; 1 µM): 90%

Cc1ccc(NC(=O)c2ccc(C)c(C(F)(F)F)c2)cc1C#Cc1nn(C2CCC(O)CC2)c2ncnc(N)c12 (stereo not drawn)
remaining signal (cell-free assay; 10 µM): 40%

C[C@H](c1ccnc(Nc2nc3ccc(-c4cc(N(C)C)ncn4)cc3[nH]2)c1)N1CCN(C(=O)CC(F)(F)F)CC1
remaining binding (cell-free assay, competition with immobilised ligand; 0.1 µM): 81%

COc1cc(Nc2cnc(C#N)c(O[C@H](C)CN(C)C)n2)ncc1-c1cnn(C)c1
remaining activity (enzyme activity, inhibitor, radiometric; 1 µM): 113%

c1ccc(N2CCN(Cc3nc4ccccc4[nH]3)CC2)nc1
remaining binding (binding, competition with immobilised ligand; 1 µM): 100%

COc1cc(-c2cc(-c3ccc(N4CCNCC4)cc3)cnc2C)cc(OC)c1OC
inhibition (enzyme activity, inhibitor; 0.1 µM): 1%
